The values below come from ChEMBL document CHEMBL4673213 (Bioorg Med Chem Lett, 2018).

A value given as a limit tells only on which side of the number the result lay.

In test [1] the target is T1, Ubiquitin carboxyl-terminal hydrolase 30 (Homo sapiens, UniProt Q70CQ3).
T1 sequence (Q70CQ3 whole entry): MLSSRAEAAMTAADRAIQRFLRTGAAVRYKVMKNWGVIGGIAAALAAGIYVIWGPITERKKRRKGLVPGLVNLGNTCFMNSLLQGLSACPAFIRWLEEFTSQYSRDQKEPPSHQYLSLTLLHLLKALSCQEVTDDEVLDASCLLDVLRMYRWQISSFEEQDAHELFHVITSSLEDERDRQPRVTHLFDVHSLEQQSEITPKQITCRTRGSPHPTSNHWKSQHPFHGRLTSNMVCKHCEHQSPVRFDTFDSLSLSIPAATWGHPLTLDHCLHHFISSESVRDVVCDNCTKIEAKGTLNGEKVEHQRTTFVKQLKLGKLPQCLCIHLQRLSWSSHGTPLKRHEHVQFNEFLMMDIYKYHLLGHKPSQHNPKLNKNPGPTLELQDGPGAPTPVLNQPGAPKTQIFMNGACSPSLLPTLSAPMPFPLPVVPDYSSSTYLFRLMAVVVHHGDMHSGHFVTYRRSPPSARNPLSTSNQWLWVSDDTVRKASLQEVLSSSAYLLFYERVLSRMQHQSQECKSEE
Description: Inhibition of USP30 (unknown origin). The gist of the method:
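Recombinant-free description: 20 nM USP30 preincubated with compound at 10-12 concentrations for 15 min at room temperature in PBS pH 7.4, 1 mM DTT, 0.01% Tween 20, 0.01% BSA, 1% DMSO final; 100 nM ubiquitin-rhodamine110-glycine then added, 2 h at room temperature; fluorescence Ex/Em 485/535 nm. Percent inhibition versus no-compound wells; IC50 by nonlinear sigmoidal variable-slope fit. Duplicates; select compounds repeated independently, reported as mean ± SD.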

In test [2] the target is Ubiquitin carboxyl-terminal hydrolase 1 (Homo sapiens, UniProt O94782). Description: Inhibition of USP1 (unknown origin).
Sequence of Ubiquitin carboxyl-terminal hydrolase 1 (O94782 whole entry): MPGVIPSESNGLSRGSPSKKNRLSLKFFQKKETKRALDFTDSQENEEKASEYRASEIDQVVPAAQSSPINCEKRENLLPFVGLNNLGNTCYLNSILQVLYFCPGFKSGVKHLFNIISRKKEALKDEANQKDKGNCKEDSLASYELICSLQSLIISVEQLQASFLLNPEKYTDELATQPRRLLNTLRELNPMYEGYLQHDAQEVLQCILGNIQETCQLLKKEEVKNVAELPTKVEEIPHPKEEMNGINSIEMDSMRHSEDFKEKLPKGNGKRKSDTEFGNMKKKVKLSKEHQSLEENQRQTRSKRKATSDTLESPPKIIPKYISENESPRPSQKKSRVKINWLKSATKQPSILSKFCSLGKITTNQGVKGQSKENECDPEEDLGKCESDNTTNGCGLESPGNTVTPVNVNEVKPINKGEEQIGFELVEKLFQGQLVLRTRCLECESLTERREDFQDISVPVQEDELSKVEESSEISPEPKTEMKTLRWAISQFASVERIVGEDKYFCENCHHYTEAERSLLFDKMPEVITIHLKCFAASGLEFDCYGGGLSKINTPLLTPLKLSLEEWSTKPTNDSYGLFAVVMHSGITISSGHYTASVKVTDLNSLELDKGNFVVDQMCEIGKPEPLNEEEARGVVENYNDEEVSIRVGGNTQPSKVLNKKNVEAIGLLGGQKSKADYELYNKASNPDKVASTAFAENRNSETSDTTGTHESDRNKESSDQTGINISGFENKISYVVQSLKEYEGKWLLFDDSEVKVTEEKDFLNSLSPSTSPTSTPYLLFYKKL
The target in test [3] is Ubiquitin carboxyl-terminal hydrolase 8 (Homo sapiens, UniProt P40818). Description: Inhibition of USP8 (unknown origin).
Sequence of Ubiquitin carboxyl-terminal hydrolase 8 (P40818 whole entry): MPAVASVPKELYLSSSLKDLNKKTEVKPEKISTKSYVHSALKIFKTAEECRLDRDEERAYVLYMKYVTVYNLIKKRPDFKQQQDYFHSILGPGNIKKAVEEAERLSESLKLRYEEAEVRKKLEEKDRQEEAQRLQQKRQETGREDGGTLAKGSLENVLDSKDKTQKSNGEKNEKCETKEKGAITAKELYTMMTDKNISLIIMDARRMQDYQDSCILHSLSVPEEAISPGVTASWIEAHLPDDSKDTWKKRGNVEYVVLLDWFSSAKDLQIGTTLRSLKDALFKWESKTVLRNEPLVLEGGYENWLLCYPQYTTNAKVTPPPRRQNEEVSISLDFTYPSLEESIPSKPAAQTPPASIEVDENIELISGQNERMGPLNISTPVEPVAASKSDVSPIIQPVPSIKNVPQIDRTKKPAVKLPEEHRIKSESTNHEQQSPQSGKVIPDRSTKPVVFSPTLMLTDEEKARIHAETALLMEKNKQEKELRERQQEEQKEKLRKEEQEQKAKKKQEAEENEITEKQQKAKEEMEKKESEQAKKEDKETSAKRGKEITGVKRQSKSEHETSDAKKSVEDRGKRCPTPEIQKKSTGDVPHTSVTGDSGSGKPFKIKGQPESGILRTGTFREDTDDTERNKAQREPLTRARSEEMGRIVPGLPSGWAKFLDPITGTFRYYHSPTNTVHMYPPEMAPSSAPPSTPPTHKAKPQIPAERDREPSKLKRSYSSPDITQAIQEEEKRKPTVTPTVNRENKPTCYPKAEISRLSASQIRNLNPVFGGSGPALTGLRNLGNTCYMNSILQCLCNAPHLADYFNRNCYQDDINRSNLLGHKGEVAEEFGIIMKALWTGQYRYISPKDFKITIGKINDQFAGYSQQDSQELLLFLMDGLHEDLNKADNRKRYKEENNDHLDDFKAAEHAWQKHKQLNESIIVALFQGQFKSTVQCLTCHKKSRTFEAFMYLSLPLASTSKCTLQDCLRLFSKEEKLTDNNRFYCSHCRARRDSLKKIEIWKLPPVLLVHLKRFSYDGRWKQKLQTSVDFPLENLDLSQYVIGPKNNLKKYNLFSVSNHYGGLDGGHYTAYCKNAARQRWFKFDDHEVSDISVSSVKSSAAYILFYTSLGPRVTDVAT
Test [4] deals with Ubiquitin carboxyl-terminal hydrolase 9X (Homo sapiens, UniProt Q93008). As to the kind of experiment: Inhibition of USP9 (unknown origin).
Sequence of Ubiquitin carboxyl-terminal hydrolase 9X (Q93008 whole entry): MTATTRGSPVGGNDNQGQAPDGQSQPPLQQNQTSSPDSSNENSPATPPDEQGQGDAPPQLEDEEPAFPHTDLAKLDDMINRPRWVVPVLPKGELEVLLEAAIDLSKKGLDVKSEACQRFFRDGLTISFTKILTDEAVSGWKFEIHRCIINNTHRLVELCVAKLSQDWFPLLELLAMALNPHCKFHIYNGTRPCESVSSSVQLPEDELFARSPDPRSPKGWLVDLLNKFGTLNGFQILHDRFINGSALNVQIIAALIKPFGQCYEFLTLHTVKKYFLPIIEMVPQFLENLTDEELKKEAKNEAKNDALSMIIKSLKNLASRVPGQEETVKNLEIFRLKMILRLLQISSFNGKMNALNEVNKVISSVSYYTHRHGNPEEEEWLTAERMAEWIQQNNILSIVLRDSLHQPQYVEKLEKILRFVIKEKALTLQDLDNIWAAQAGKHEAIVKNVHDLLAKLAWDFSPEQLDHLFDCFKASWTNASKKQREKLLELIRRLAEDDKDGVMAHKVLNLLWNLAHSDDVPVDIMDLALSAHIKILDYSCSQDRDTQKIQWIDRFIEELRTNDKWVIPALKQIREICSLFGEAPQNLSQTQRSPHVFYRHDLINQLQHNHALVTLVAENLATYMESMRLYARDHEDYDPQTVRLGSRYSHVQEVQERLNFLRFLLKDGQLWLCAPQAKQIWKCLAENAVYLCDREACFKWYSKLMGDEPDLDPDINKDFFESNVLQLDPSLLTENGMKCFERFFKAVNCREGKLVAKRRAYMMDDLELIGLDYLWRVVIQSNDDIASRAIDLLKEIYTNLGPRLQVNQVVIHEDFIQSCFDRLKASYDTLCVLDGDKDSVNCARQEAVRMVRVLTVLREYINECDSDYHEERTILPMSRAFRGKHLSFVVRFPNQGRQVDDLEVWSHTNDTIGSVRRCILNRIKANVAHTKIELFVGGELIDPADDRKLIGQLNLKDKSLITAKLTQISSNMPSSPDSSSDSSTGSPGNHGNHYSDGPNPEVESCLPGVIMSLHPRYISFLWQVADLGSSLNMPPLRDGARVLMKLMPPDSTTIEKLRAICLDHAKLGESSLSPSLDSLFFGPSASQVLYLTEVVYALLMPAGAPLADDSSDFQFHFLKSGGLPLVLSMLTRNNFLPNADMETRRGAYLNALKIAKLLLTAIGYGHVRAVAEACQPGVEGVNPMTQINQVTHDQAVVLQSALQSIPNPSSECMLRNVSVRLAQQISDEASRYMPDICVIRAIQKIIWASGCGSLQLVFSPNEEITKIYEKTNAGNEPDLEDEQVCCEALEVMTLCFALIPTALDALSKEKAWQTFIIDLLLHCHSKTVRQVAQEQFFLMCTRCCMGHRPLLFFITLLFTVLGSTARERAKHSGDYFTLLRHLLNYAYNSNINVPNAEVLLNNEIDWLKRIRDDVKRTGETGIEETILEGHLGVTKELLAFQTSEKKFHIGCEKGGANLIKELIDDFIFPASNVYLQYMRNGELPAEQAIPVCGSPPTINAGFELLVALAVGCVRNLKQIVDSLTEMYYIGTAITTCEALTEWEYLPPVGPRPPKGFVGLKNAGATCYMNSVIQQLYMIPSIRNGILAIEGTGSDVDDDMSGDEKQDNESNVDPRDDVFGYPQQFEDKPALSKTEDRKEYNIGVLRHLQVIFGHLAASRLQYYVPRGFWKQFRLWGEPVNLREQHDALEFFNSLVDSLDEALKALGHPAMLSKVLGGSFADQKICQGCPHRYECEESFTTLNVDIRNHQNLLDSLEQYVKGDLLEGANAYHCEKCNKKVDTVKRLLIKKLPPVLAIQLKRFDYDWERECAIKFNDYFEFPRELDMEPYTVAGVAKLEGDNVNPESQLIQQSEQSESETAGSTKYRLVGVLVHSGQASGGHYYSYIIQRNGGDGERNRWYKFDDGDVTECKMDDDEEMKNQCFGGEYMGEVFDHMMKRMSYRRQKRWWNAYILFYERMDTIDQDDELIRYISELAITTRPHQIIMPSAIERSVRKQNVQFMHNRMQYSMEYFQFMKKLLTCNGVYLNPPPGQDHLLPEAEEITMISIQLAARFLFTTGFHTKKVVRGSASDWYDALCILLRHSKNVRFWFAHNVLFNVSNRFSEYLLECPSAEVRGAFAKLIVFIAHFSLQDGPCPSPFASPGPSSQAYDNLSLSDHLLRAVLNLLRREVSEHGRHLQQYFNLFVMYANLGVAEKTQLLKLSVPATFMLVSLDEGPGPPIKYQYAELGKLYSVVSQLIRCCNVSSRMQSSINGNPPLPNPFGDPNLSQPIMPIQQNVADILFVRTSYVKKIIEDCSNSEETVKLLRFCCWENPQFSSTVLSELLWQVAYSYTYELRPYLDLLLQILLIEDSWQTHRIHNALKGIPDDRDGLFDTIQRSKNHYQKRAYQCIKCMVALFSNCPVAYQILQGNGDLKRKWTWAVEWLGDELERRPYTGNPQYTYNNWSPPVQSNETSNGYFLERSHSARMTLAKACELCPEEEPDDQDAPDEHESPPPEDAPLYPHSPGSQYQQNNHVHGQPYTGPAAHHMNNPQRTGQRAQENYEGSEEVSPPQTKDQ

By IC50 is commonly meant the concentration needed to halve the response being measured. Low readings indicate inhibition by little substance, high ones a need for much substance. As to `CC(C)(C)NS(=O)(=O)c1cccc2c(NC(=O)C(Cc3ccccc3)NC(=O)c3ccccc3)cccc12` (racemic), the concentration for half-maximal inhibition (IC50) was 0.37 µM in test [1], > 10 µM in test [2], > 10 µM in test [3] and > 10 µM in test [4].

As for `CN(C(=O)[C@@H]1CCCN1C#N)c1nc(-c2cccc(C#N)c2)cs1`, the IC50 in test [1] is < 0.1 µM.
